Assay results reported in ChEMBL document CHEMBL3244000, “Aromatic hydroxylation of beta-adrenergic antagonists. Formation of 4'- and 5'-hydroxy-1-(isopropylamino)-3-[2'-allyloxy)phenoxy]-2-propanol from oxprenolol” (J Med Chem, 1979).

How the values were obtained:
[1] = Drug level in Sprague-Dawley rat urine treated with oxprenolol hydrochloride at 20 mg/kg, ip measured after 24 hrs by GC-CIMS analysis; format: ADME, organism-based; design: dose 20 mg/kg, route intraperitoneal; details: in vivo
How it was run: (§1)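 Six male Sprague-Dawley rats (120 g) were given oxprenolol hydrochloride ip at 20 mg/kg (4 mg/mL in sterile isotonic water). Urine was collected over 24 h in metabolic cages and pooled, then incubated overnight at 37 °C with 9200 units β-glucuronidase in pH 5.0 acetate buffer. Extract was methylated with diazomethane and TFA-derivatized. GC-CIMS monitored QM ions; isomer ratio was taken from the total ion current tracings.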

[2] = Drug level in Sprague-Dawley rat urine treated with oxprenolol hydrochloride at 20 mg/kg, ip measured after 24 hrs by GC-CIMS analysis in presence of beta-glucuronidase and CH2N2; format: ADME, organism-based; design: dose 20 mg/kg, route intraperitoneal; details: in vivo; how it was run: as §1

For `C=CCOc1cc(O)ccc1OCC(O)CNC(C)C` (centres undefined), the Drug excretion [1] was “metabolite_detected”.
With `C=CCOc1ccc(O)cc1OCC(O)CNC(C)C` (centres undefined) the Drug excretion [1] was “metabolite_detected”.
In the case of `C=CCOc1cc(OC)ccc1OCC(O)CNC(C)C` (centres undefined), the Drug excretion [2] is reported as “metabolite_detected”.
In the case of `C=CCOc1ccc(OC)cc1OCC(O)CNC(C)C` (centres undefined), the Drug excretion [2] is reported as “metabolite_detected”.
